The source of these data is ChEMBL document CHEMBL1138250, “Spiro- and dispiro-1,2-dioxolanes: contribution of iron(II)-mediated one-electron vs two-electron reduction to the activity of antimalarial peroxides” (J Med Chem, 2007).

≈ marks a conversion by molar mass, not a printed value. A value given as a limit tells only on which side of the number the result lay.

In test [1] the test system is Plasmodium falciparum. Briefly: Antimalarial activity against chloroquine-resistant Plasmodium falciparum K1. The format is functional, organism-based. A digest of the protocol:
(§1)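 IC50 (ng/mL) against P. falciparum blood stages, K1 (chloroquine-resistant) and NF54 (chloroquine-sensitive), reported as the mean of n = 2-3 determinations; individual measurements generally within 50% of each other.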

Test [2] relates to Plasmodium falciparum. The test can be described thus: Antimalarial activity against chloroquine-sensitive Plasmodium falciparum NF54. In kind it is functional, organism-based. A digest of the protocol: as §1
In a further test the test system is Plasmodium berghei. Briefly: Antimalarial activity as reduced parasitaemia against Plasmodium berghei infected NMRI mice (Mus musculus) at 100 mg/kg peroral dose 3 days post-infection. In kind it is functional. Set-up: scale not given: the % may be the effect or the level left. The conditions noted are these: route oral. The method in brief:
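Groups of three NMRI mice infected with P. berghei were dosed orally 1 day after infection with 100 mg/kg, dissolved or suspended in 3% ethanol/7% Tween-80 vehicle. Percent reduction in parasitemia was read on day 3 post-infection against an untreated control group; individual measurements generally within 10%.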

The subject of test [3] is Plasmodium falciparum. The test can be described thus: Antimalarial activity against Plasmodium falciparum. The format is functional, organism-based. A digest of the protocol:
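In vitro assay against chloroquine-resistant K1 and chloroquine-sensitive NF54 strains of P. falciparum. IC50 is reported in ng/mL as the mean of 2-3 determinations per strain, and individual measurements generally differed by less than 50%.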

Take `CC(C)(C)C1CCC2(CC1)CC1(CCCCC1)OO2` (stereo not drawn): the values for the IC50 in the test on Plasmodium falciparum [1] and in the test with Plasmodium falciparum [2] were 0.063 µg/mL (≈ 0.236 µM) and 0.12 µg/mL (≈ 0.45 µM), respectively. Besides, the Activity in the test on Plasmodium berghei stood at 30%.

As to `c1ccc(C2CCC3(CC2)CC2(CCCCC2)OO3)cc1` (stereo not drawn), the IC50 in the test with Plasmodium falciparum [1] was 0.041 µg/mL (≈ 0.143 µM); in the test with Plasmodium falciparum [2] it was 0.093 µg/mL (≈ 0.325 µM). The same compound had an Activity in the test on Plasmodium berghei of 84%.

As to `C1CCC2(CC1)CC1(CCCC1)OO2`, the IC50 stood at 0.041 µg/mL (≈ 0.209 µM) with Plasmodium falciparum [1] and 0.062 µg/mL (≈ 0.316 µM) in the test on Plasmodium falciparum [2]. Besides, the Activity in the test with Plasmodium berghei worked out at 0%.

On to `c1ccc(C2CCC3(CC2)CC2(CCCC2)OO3)cc1` (stereo not drawn), for which the IC50 with Plasmodium falciparum [1] stood at 0.038 µg/mL (≈ 0.14 µM); in the test with Plasmodium falciparum [2], 0.083 µg/mL (≈ 0.305 µM). The compound further yielded an Activity with Plasmodium berghei of 49%.

As to `CCCC1(CCC)CC2(CCCCC2)OO1`, the IC50 in the test with Plasmodium falciparum [1] was determined as 0.23 µg/mL (≈ 1.02 µM); in the test with Plasmodium falciparum [2] it was 0.36 µg/mL (≈ 1.59 µM). In the test with Plasmodium berghei, the Activity worked out at 0%.

For the compound `CCOC(=O)CCC1(C)CC2(CCCCC2)OO1` (stereo not drawn), the IC50 was 0.048 µg/mL (≈ 0.187 µM) with Plasmodium falciparum [1] and 0.081 µg/mL (≈ 0.316 µM) with Plasmodium falciparum [2]. The Activity in the test with Plasmodium berghei came to 18%.

On to `CC1(CCC(=O)O)CC2(CCCCC2)OO1` (stereo not drawn), for which the IC50 in the test on Plasmodium falciparum [1] and in the test with Plasmodium falciparum [2] was more than 1 µg/mL throughout. In the test on Plasmodium berghei, the Activity turned out to be 0%.

As to `CC1(CCCO)CC2(CCCCC2)OO1` (stereo not drawn), the 50% inhibitory concentration (IC50) in the test with Plasmodium falciparum [1] is 0.05 µg/mL (≈ 0.233 µM); in the test on Plasmodium falciparum [2] it was 0.08 µg/mL (≈ 0.373 µM). Besides, the Activity in the test on Plasmodium berghei turned out to be 0%.

Consider `C1CCC2(CC1)CC1(OO2)C2CC3CC(C2)CC1C3` (stereo not drawn), for which the figures for the IC50 in the test with Plasmodium falciparum [1] and in the test on Plasmodium falciparum [2] were 0.77 µg/mL (≈ 2.93 µM) and 0.66 µg/mL (≈ 2.52 µM), respectively. This compound returned an Activity with Plasmodium berghei of 0%.

For `c1ccc(C2CCC3(CC2)CC2(OO3)C3CC4CC(C3)CC2C4)cc1` (stereo not drawn), the 50% inhibitory concentration (IC50) with Plasmodium falciparum [1] and in the test with Plasmodium falciparum [2] was more than 1 µg/mL each time. Further, the Activity in the test with Plasmodium berghei is 0%.

`CCCC1(CCC)CC2(OO1)C1CC3CC(C1)CC2C3` (stereo not drawn): the IC50 in the test with Plasmodium falciparum [1] and in the test with Plasmodium falciparum [2] was 0.12 µg/mL (≈ 0.431 µM) throughout. The compound further displayed an Activity in the test on Plasmodium berghei of 6%.

For `C1CCC2(CC1)CC1(CCCCC1)OO2`, the half-maximal inhibitory concentration (IC50) in the test with Plasmodium falciparum [1] was 0.041 µg/mL (≈ 0.195 µM); with Plasmodium falciparum [2], 0.11 µg/mL (≈ 0.523 µM). For the same compound, in the test on Plasmodium berghei, the Activity is 0%.

On to `OC1(CC2(O)C3CC4CC(C3)CC2C4)CCCCC1` (stereo not drawn), for which the IC50 in the test with Plasmodium falciparum [3] is more than 1 µg/mL.

Regarding `c1ccc(C2CC3(CCCCC3)OO2)cc1` (stereo not drawn), the half-maximal inhibitory concentration (IC50) was determined as 0.44 µg/mL (≈ 2.02 µM) in the test on Plasmodium falciparum [1] and 0.66 µg/mL (≈ 3.02 µM) in the test with Plasmodium falciparum [2]. The compound further returned an Activity with Plasmodium berghei of 0%.

On to `CC(C)(C)C1CCC2(CC1)CC1(CCCC1)OO2` (stereo not drawn), for which the IC50 came to 0.13 µg/mL (≈ 0.515 µM) with Plasmodium falciparum [1] and 0.18 µg/mL (≈ 0.713 µM) with Plasmodium falciparum [2]. In addition, in the test with Plasmodium berghei, the Activity came to 45%.

One may read the IC50 as the point on the concentration scale where inhibition reaches its midpoint.
